Compounds with a hit are over-represented: about 3.9% of the library has one in this group of screens.
TAAR1 antagonist: antagonists of human TAAR1. Q96RJ0. CHO RD-HGA16 TAAR1, Fluo-8 calcium fluorescence, antagonist. inhibition, % at 3 µM. actives 1.5% (n = 360,000). AID 624466;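 active means inhibition above a per-plate cutoff, the mean inhibition of test compounds on that plate plus 3 SD, cut at about 49% in these data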
Target sequence (Q96RJ0 whole entry, looked up): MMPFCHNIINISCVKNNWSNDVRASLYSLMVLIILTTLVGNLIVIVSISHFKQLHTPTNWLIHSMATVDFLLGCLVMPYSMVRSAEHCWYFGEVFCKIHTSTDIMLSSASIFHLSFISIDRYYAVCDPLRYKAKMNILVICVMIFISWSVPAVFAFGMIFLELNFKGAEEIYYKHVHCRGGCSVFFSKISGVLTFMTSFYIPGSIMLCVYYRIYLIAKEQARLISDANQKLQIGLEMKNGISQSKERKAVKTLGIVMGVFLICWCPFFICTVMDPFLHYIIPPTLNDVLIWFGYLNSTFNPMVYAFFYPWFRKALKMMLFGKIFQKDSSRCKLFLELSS
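Assay system: RD-HGA16 CHO cells with stable hTAAR1 and Gα16 / Reagent: EC80 β-phenethylamine stimulus / Doses: 3 µM, single point / Timing: dye loading 75 min at 37 °C, then 30 min room temperature / Measured by: Fluo-8 intracellular calcium dye fluorescence, real-time kinetic reads / Controls: vehicle wells and EC80 agonist wells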
CRFBP-R2 agonist: CRF-BP/CRF-R2 complex agonism. HEK293 CRF-R2/CRF-BP, calcium dye fluorescence (FLIPR); percent of saturating CRF peptide response. activation, % at 13.2 µM. actives 0.46% (n = 350,000);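 active means activation of at least 50%, plus an integration ratio under a set limit after plate pattern correction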
TAAR1 agonist: human TAAR1 agonism; CHO RD-HGA16 TAAR1, Fluo-8 calcium fluorescence; vehicle wells 0%, saturating PEA agonist 100%; actives 0.99% (n = 360,000); activation, % at 3 µM;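 active means activation above the mean activation of all test compounds in the run plus 3 SD, cut at about 38% in these data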
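Repeats: no replicates (n 1) | Material: CHO-derived RD-HGA16 cells with stable Gα16 and human TAAR1 | Technique: Kinetic Fluo-8 calcium fluorescence | Schedule: 17-24 h seeding, 75 min 37 °C dye, 30 min RT | Evaluation: % activation from peak over basal fluorescence ratio, DMSO-to-PEA scaled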
TMEM16A act: activates or potentiates the mouse TMEM16A chloride channel. B-score at 10 µM. actives 0.3% (n = 340,000). HEK293 TMEM16A/YFP-H148Q/I152L, iodide quench fluorescence; stronger effect = lower value. Q8BHY3. AID 623877;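 active means fluorescence-ratio B-score plate-corrected deviation score at least 3 library SD below zero, with starting fluorescence score within 5 deviations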;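 further: channel opened by trigger with iodide after compound preincubation; score built on the fluorescence ratio of max minus min over baseline; more negative score means more quench and so TMEM16A activation or potentiation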
ANO1 block: mouse TMEM16A channel inhibition, primary screen; HEK293 TMEM16A/YFP iodide influx fluorescence, ionomycin; normalized B-score (activity score, 25-100; higher = stronger inhibition) at 10 µM; actives 1.2% (n = 310,000); AID 588511;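 active means ratio plate-corrected score three or more library SD toward inhibition, starting fluorescence score within five deviations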;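 further: score derived from kinetic fluorescence span divided by baseline fluorescence per well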
CRFBP-R2 block: blocks CRF-induced signaling of the CRF-BP/CRF-R2 complex | HEK293 CRF-R2/CRF-BP, CRF-induced calcium fluorescence | inhibition, % at 11.8 µM | actives 0.59% (n = 350,000);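 active means inhibition of the ligand-induced calcium signal above about 50% at the single tested concentration, limit read from the data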
Of the large screens only hits and unclear results are named; the others gave an inactive call; ! = a repeat was not active.

Cc1ccc(S(=O)(=O)NC(=O)C2(C)CCN2C(=O)c2cccc(F)c2)cc1 (configuration not stated)	none (no result: CRFBP-R2 agonist, TMEM16A act, ANO1 block, CRFBP-R2 block)
CCCc1cc(=O)n2nc(N3CCC(C(=O)N4CCN(c5ccc(OC)cc5)CC4)CC3)sc2n1	none
CCN1C(=O)/C(=C2/Sc3ccccc3N2CC)SC1=S	none
COc1cc(C(=O)Nc2cccc(NC(=O)c3cccs3)c2)cc(OC)c1OC	TAAR1 antagonist 51.2
Oc1cc2c(cc1O)C(c1ccccc1)CNCC2 (configuration not stated)	none
COc1ccccc1C(CCN(Cc1ccccc1)C(C)=O)c1ccco1 (configuration not stated)	TMEM16A act -9.15
O=C(COC(=O)/C=C/c1ccc(Cl)cc1)Nc1ccc2c(c1)OCCO2	TAAR1 antagonist 54.2, TAAR1 agonist 41.9
O=c1[nH]c2ccc(Cl)cc2c(-c2ccccc2)c1SC(=S)N1CCCCC1	none
COc1ccc([C@H]2Oc3cc(O)cc(O)c3C(=O)C2[C@@H]2C(=O)c3c(O)cc(O)cc3O[C@@H]2c2ccc(OC)cc2)cc1 (some centres not stated)	ANO1 block 100 (no result: TMEM16A act)
Cc1ccccc1N(CC(=O)N1CCN(c2ccccc2)CC1)S(C)(=O)=O	none
O=C(NCc1ccccc1)c1cccc(COc2ccc(Cl)cc2)c1	ANO1 block 25
C#CCOCCOCCOCCNc1nc(N2CCN(C(=O)CCCCCCCCCCNC(=O)Cn3cc(C[C@@H](C)O)nn3)CC2)nc(N2CCN(C(=O)CCCCCCCCCCNC(=O)[C@H](CCCN=C(N)N)n3cc(C[C@@H](C)CC)nn3)CC2)n1	TMEM16A act -26 (no result: TAAR1 antagonist, TAAR1 agonist)
Cc1onc(-c2ccccc2)c1C(=O)/C=C/N(C)C	none
Cc1ccc(N2C(=O)CSC2c2cccs2)cc1 (configuration not stated)	none
O=C(c1cccc([N+](=O)[O-])c1)c1ccc2c(c1)OCCOCCOCCO2	CRFBP-R2 block 58
CCC1=NN(C(=O)c2ccc(Cl)cc2)C(O)(c2ccccc2)C1 (configuration not stated)	none
CCOC(=O)C1CCN(C(=O)COc2ccc3c(C)cc(=O)oc3c2)CC1	none
CC(NC(=O)COC(=O)c1ccc2c(=O)n3c(nc2c1)CCCCC3)c1ccccc1 (configuration not stated)	CRFBP-R2 block 63 (no result: ANO1 block)
O=C(NCCNC(=O)c1ccc(Br)o1)c1cccnc1	none
CCN(C[C@H]1N[C@@](CC)(C(=O)OC)[C@H]2C(=O)N(Cc3ccccc3)C(=O)[C@@H]12)C(=O)c1ccc(C)cc1	TAAR1 antagonist 50 (no result: TMEM16A act, ANO1 block)
CN(Cc1ccccc1)C(=O)c1ccc(Nc2nc(C(N)Cc3ccccc3)cs2)nc1 (configuration not stated)	TAAR1 agonist 45 (no result: CRFBP-R2 agonist, TMEM16A act, ANO1 block, CRFBP-R2 block)
CCOc1ccc(/C=N/n2c(-c3ccccc3)n[nH]c2=S)cc1	none
O=C(c1ccc(F)cc1)C1CCN(Cc2ccccc2F)CC1	CRFBP-R2 block 58 (no result: TMEM16A act, ANO1 block)
COC(=O)CSc1nnc(-c2ccc(NS(=O)(=O)c3ccccc3)cc2)o1	ANO1 block 25
CC(=O)Nc1ccc(S(=O)(=O)N(Cc2cccnc2)Cc2cc3ccccc3[nH]c2=O)cc1	TAAR1 antagonist 61
Cc1cccn2c(=O)nc(SCC(=O)NC3CCCC3)nc12	none
CC(OC(=O)C1CCCC1)C(=O)Nc1ncc(Cl)cc1Cl (configuration not stated)	none (no result: ANO1 block)
O=C(NCc1cccnc1)Nc1cccc(Cl)c1Cl	none
Cc1ccc2nc(N(CCCN(C)C)C(=O)COc3ccc(Cl)cc3)sc2c1	TAAR1 agonist 45
O=C(COC(=O)CC(c1ccccc1)c1ccccc1)NCc1ccc(Cl)cc1	CRFBP-R2 agonist 160.1
Cc1cc(/C=C2\C(=N)N3N=C(C(C)C)SC3=NC2=O)c(C)n1-c1ccccc1	none
COc1ccc(-c2nn(-c3ccccc3)cc2C=O)cc1[N+](=O)[O-]	TAAR1 antagonist 49
O=c1cc(CN2CCCc3ccccc32)nc2sccn12	TMEM16A act -10.6
Cc1ccc(C(=O)OC(C)CN2CCN(C)CC2)cc1 (configuration not stated)	none
Cc1nnc(SCC2=C(C(=O)O)N3C(=O)[C@@H](NC(=O)Cn4cnnn4)[C@H]3SC2)s1	ANO1 block 100!
Cc1ccc(C(=O)O)c(C(=O)Nc2nc3ccccc3s2)c1	none
